The results in this text go back to ChEMBL document CHEMBL1123494, “Irreversible blockage of opioid receptor types by ester homologues of beta-funaltrexamine” (J Med Chem, 1986).

“And” between values parts separate entries of the source, which are not always exact repeats. Identical values can stand only once.

The target in test [1] is Opioid receptor (Mus musculus, UniProt P42866+P32300+P33534). Briefly: Compound was tested for agonist activity against opioid receptor in mouse vas deferens preparation. The class given is functional.
Test [2] has as its system Opioid receptors; mu/kappa/delta. Put plainly: Compound was tested for agonist potency against opioid receptor in guinea pig ileal longitudinal muscle expressed as IC50 of morphine divided by the compound. The class given is functional.
Test [3] has the same test system. Briefly: Compound was tested for irreversible antagonist activity against opioid receptor in mouse vas deferens at a concentration of 20 nM expressed as IC50 of morphine divided by the compound. The class given is functional.
Test [4] has the same test system. Put plainly: Compound was tested for irreversible antagonist activity against opioid receptor in mouse vas deferens expressed as IC50 of DADLE divided by the compound. The class given is functional, tissue-based. The method in brief:
(§1)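 Mouse vas deferens incubated 30 min with 200 nM test ligand, then washed thoroughly (20 times). Morphine and DADLE dose-response curves were rerun in the same tissue. Ratio = agonist IC50 after treatment / control IC50 in that tissue. Where the standard agonist gave under 65% response after treatment, an IC20 was estimated from the plotted dose-response curve. Means of three determinations unless otherwise noted.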

Test [5] addresses T1, Opioid receptors; mu/kappa/delta (Homo sapiens) (UniProt P41145+P41143+P35372). Put plainly: Compound was tested for irreversible antagonist activity against opioid receptor in mouse vas deferens expressed as IC50 of morphine divided by the compound (experiment 1). Type of test: functional, tissue-based. In short, it runs like this:
as §1

Test [6] deals with T1, Opioid receptors; mu/kappa/delta (Homo sapiens). Briefly: Compound was tested for irreversible antagonist activity against opioid receptor in mouse vas deferens expressed as IC50 of morphine divided by the compound (experiment. 2). Type of test: functional, tissue-based. In short, it runs like this:
as §1

For test [7], the target named is Opioid receptor (Rattus norvegicus, UniProt P33533+P34975+P33535). Briefly: The compound was tested for binding affinity against opioid receptor in rat brain membranes, using [3H]dihydromorphine as the radioligand. Type of test: cell membranes. The method in brief: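 Rat forebrain was homogenised in ice-cold 0.05 M Tris-HCl pH 7.4 and washed twice by centrifugation at 4 °C. It was preincubated 10 min at 37 °C, washed again and resuspended at 10 mg/mL. Triplicate tubes held 1 nM [3H]dihydromorphine and at least seven drug concentrations, incubated 40 min at room temperature, then vacuum-filtered. Nonspecific binding was set with 10⁻⁶ M naloxone. Values are mean ± SEM of three experiments.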

The target of test [8] is T1, Opioid receptors; mu/kappa/delta (Homo sapiens). Briefly: Compound was tested for irreversible antagonist activity against opioid receptor in mouse vas deferens expressed as IC50 of morphine divided by the compound. The class given is functional, tissue-based. In short, it runs like this: as §1
The species named for the next test is Mus musculus. Put plainly: Compound was tested for partial agonism in presence of morphine at conc. of 3 e-5. Type of test: functional.
Test [9] deals with T2, Opioid receptor (Mus musculus) (UniProt P42866+P32300+P33534). Briefly: Compound was tested for irreversible antagonist activity against opioid receptor in mouse vas deferens expressed as IC20 of morphine divided by the compound. The class given is functional, tissue-based. The method in brief: as §1
The target of test [10] is T2, Opioid receptor (Mus musculus). Put plainly: Compound was tested for agonist activity against opioid receptor in mouse vas deferens preparation at concentration of 1E-7 M. Type of test: functional.
In test [11] the target is T1, Opioid receptors; mu/kappa/delta (Homo sapiens). Put plainly: Compound was tested for irreversible antagonist activity against opioid receptor in mouse vas deferens at a concentration of 100 nM, expressed as IC50 of morphine divided by the compound. The class given is functional.
Test [12] shares this target. Briefly: Compound was tested for irreversible antagonist activity against opioid receptor in mouse vas deferens at a concentration of 20 nM, expressed as IC50 of morphine divided by the compound. Type of test: functional.
For test [13] the target is unchanged. Briefly: Compound was tested for irreversible antagonist activity against opioid receptor in mouse vas deferens at a concentration of 20 nM, expressed as IC50 of nalorphine divided by the compound. The class given is functional.
Test [14] shares this target. Put plainly: Compound was tested for irreversible antagonist activity against opioid receptor in mouse vas deferens, expressed as IC50 of DADLE divided by compound. Type of test: functional. The method in brief:
(§2)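 Mouse vas deferens tissue incubated 30 min with test ligand at 200 nM, then washed thoroughly (20 times). Standard agonist (morphine or DADLE) IC50 redetermined and divided by control IC50 from the same tissue (treated/control ratio). Where the agonist gave under 65% response after treatment, an IC20 was estimated from the plotted dose-response curve. Means of three determinations unless otherwise noted.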

For test [15] the target is unchanged. Briefly: Compound was tested for irreversible antagonist activity against opioid receptor in mouse vas deferens, expressed as IC50 of morphine divided by the compound. The class given is functional. The method in brief:
as §2

The target of test [16] is Opioid receptors; mu and delta (Mus musculus) (UniProt P42866+P32300). Put plainly: Irreversible antagonist activity against opioid receptor in mouse vas deferens at 200 nM relative to IC50 of nalorphine. The class given is functional, tissue-based.
Test [17] concerns the target T1, Opioid receptors; mu/kappa/delta (Homo sapiens). Briefly: Compound was tested for irreversible antagonist activity against opioid receptor in mouse vas deferens at a concentration of 200 nM, expressed as IC50 of nalorphine divided by the compound. The class given is functional.

T1 sequence (P35372 whole entry, looked up): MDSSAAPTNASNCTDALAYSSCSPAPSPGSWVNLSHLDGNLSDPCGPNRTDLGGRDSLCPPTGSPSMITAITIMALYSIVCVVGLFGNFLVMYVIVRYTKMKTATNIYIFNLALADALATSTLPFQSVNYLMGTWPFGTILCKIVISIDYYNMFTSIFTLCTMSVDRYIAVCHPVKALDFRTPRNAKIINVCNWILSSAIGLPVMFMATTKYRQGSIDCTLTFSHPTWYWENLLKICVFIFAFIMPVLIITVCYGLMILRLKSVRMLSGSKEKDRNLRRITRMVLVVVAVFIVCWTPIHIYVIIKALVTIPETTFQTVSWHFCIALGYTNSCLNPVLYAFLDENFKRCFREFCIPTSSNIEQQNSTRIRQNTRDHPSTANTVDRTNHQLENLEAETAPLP
T1 sequence (P41143 whole entry, looked up): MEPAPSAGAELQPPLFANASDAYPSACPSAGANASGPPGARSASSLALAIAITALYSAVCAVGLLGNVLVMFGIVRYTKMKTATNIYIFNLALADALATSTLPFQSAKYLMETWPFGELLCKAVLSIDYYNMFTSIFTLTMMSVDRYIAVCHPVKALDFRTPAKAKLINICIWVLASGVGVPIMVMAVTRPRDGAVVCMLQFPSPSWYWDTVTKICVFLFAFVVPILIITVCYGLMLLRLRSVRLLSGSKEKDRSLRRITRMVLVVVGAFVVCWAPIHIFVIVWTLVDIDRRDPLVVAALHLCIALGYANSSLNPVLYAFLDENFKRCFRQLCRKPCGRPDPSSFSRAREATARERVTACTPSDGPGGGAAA
T1 sequence (P41145 whole entry, looked up): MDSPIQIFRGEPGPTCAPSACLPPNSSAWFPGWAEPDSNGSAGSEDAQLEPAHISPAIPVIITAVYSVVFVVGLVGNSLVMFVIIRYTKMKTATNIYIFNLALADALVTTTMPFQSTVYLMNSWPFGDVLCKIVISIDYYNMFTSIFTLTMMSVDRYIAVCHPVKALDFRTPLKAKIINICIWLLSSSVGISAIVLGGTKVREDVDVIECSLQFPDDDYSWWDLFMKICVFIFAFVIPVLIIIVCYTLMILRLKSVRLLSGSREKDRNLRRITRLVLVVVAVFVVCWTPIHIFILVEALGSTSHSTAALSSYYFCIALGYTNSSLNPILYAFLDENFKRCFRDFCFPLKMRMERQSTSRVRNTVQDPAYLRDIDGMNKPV
T2 sequence (P32300 whole entry, looked up): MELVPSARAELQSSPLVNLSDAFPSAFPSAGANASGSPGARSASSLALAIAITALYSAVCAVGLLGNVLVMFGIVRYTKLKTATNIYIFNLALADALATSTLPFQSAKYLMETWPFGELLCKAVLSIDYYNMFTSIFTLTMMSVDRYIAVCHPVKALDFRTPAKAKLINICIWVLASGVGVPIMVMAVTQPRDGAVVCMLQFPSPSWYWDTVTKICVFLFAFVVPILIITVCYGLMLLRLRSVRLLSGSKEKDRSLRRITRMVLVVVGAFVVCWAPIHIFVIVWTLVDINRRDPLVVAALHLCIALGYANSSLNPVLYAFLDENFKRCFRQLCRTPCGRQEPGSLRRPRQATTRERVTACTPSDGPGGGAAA
T2 sequence (P33534 whole entry, looked up): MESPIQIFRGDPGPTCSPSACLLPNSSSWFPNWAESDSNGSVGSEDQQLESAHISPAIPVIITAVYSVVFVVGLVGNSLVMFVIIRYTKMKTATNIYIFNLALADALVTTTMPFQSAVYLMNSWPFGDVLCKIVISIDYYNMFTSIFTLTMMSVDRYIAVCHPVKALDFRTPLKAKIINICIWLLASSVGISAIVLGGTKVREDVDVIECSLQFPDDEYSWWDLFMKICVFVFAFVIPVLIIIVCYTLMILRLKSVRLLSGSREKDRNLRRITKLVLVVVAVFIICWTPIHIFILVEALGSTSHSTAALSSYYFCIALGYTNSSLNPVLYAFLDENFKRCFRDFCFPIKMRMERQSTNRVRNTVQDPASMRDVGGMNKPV
T2 sequence (P42866 whole entry, looked up): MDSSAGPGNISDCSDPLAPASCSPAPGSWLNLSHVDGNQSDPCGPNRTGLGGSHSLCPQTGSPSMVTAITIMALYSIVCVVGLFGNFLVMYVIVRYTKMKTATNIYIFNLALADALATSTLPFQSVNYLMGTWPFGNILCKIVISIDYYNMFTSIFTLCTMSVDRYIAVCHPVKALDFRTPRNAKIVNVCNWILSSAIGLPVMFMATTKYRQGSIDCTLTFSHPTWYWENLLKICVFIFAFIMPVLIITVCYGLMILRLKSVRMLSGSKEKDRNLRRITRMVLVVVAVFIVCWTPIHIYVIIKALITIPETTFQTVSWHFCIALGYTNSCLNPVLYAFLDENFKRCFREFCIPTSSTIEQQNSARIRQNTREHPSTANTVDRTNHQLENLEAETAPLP
Chain of Opioid receptors; mu and delta (Mus musculus) (P32300 whole entry, looked up): as the sequence (P32300 whole entry, looked up) above
Chain of Opioid receptors; mu and delta (Mus musculus) (P42866 whole entry, looked up): as the sequence (P42866 whole entry, looked up) above

As usually defined, the IC50 is the concentration needed to halve the response being measured. The low end stands for higher potency, the high end for lower potency. For the molecule `O=C(/C=C/C(=O)OCCc1ccccc1)N[C@@H]1CC[C@@]2(O)C3Cc4ccc(O)c5c4C2(CCN3CC2CC2)[C@H]1O5` (some centres not stated), the half-maximal inhibitory concentration (IC50) at Opioid receptor [1] was 70.1 nM; on Opioid receptor [7] it was 0.015 nM. Moreover, the Potency ratio in test [2] came to 10.4. Also, the Ratio is 4.84 and 2.88 in test [3]; 3.73 in test [4]; 64.7 in test [5]; 24.4 in test [6].

With `CCCCOC(=O)/C=C/C(=O)N[C@@H]1CC[C@@]2(O)C3Cc4ccc(O)c5c4C2(CCN3CC2CC2)[C@H]1O5` (some centres not stated), the IC50 stood at 7 nM on Opioid receptor [1] and 1.65 nM at Opioid receptor [7]. For the same molecule, in [2], the Potency ratio is 66.1. For the same molecule, the Ratio was 5.05 and 4.42 in test [3]; 1.75 in test [4]; 10 in test [8].

In general, IC20 refers to the concentration at which the effect reaches the 20% level. Low values mean greater potency, high ones weaker potency. Take `CCCOC(=O)/C=C/C(=O)N[C@@H]1CC[C@@]2(O)C3Cc4ccc(O)c5c4C2(CCN3CC2CC2)[C@H]1O5` (some centres not stated): in the test listed under Mus musculus, the Activity is reported as 56%. The molecule also came in with a 20% effect concentration (IC20) in [9] of 200 nM. Also, the results for the concentration for half-maximal inhibition (IC50) on Opioid receptor [1] and on Opioid receptor [7] were 21 nM and 1.56 nM, respectively. In addition, in test [2], the Potency ratio was 147. In addition, the Ratio was 2.46 and 1.69 in test [3]; 1.52 in test [4].

The term inhibition denotes the relative decrease from the control value, in per cent. Low readings indicate little suppression, high ones strong suppression. The molecule `O=C(/C=C/C(=O)OCc1ccccc1)N[C@@H]1CC[C@@]2(O)C3Cc4ccc(O)c5c4C2(CCN3CC2CC2)[C@H]1O5` (some centres not stated) yielded an IC20 in test [9] of 400 nM. Moreover, the inhibition in test [10] stood at 57%. The Potency ratio in test [2] was determined as 1.41. In addition, the Ratio in test [3] was 6.33 and 5.85; in test [4], 1.39. The IC50 on Opioid receptor [7] is listed as 0.3 nM.

Turning to `COC(=O)/C=C/C(=O)N[C@@H]1CC[C@@]2(O)[C@H]3Cc4ccc(O)c5c4[C@@]2(CCN3CC2CC2)[C@H]1O5`, the IC50 on Opioid receptor [1] is recorded as 82 nM; on Opioid receptor [7] it was 1.03 nM. The Potency ratio in test [2] was found to be 5. Further, the Ratio in [11] was 12; in test [12] it was 6; in test [13], 1.2; in test [14] it was 1.1; in [15], 10.6.

Consider `CCOC(=O)/C=C/C(=O)N[C@@H]1CC[C@@]2(O)C3Cc4ccc(O)c5c4C2(CCN3CC2CC2)[C@H]1O5` (some centres not stated), for which the IC50 is on record as 13 nM at Opioid receptor [1] and 0.64 nM on Opioid receptor [7]. The Potency ratio in [2] came out at 16.1. For the same molecule, the Ratio in [16] was 1.67; in [17] it was 2.06; in test [3] it was 1.75 and 2.22; in test [4] it was 1.24; in [8], 2.53.
